Among all 300,000 compounds or so, about 1,000 (0.33%) were called active. Only a selection was taken, and actives are over-represented in it overall. Unmarked numbers belong to inactive results.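 The calls were made as follows: active = inhibition above the mean of all tested compounds plus 3 SD, set per screening campaign (cut at about 45% in these data); inactive = the rest.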
What follows are molecules tested on HCV core protein (residues 1-106) dimerization (assay: blockers of core106 self-association – biochemical, TR-FRET, high-throughput, primary screen (AID 1899)). Settings: TR-FRET GST/Flag-core106 dimerization, 1536-well; at 5 µM; stronger effect = higher value.
Procedure, shortened: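 assay system = GST-tagged and Flag-tagged HCV core protein residues 1-106 | controls = unlabelled core106 and no-GST-core106 wells | incubation = compound-protein-antibody incubation 4 h at 22.5 °C | probe or stimulus = Eu donor and XL665 acceptor anti-tag antibodies | read-out = % inhibition based on acceptor/donor emission ratio | signal = TR-FRET 671 and 617 nm emission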

Compound	inhibition
O=C(NCCN1CCN(C(=O)c2cccc([N+](=O)[O-])c2)CC1)C(=O)NCc1ccc(Cl)cc1	-0.22%
COc1ccc(/C=N/NC(=O)c2cc(-c3cccc(C)c3)nc3ccccc23)cc1O	4.37%
COc1ccc(/C=N/N=C/c2c[nH]c(=O)c(C#N)c2Nc2ccccc2)cc1	9.36%
Cc1cc2nc3c(=O)n(Cc4ccccc4)c(=O)[nH]c3nc2cc1N	7.8%
CCOc1ccc(NC(=S)NC(=O)/C=C/c2ccc(OC)cc2)c([N+](=O)[O-])c1	47.8% (active)
CN(C(=O)COc1nnc(-c2cccs2)c(-c2cccs2)n1)c1ccccc1	49% (active)
O=C(Nc1ccncc1)c1cc(-c2ccccn2)nc2ccc(Br)cc12	-6.91%
Cc1ccc(N=C2NC(=O)/C(=C/C=C/c3ccco3)S2)cc1C	61.8% (active)
CN(C)/C(CN1CCCCC1)=C1\N=C(c2ccccc2)OC1=O	-2.51%
Cc1c(C(=O)N/N=C/c2ccccc2)[nH]c2c([N+](=O)[O-])cccc12	2.99%
O=C(Nc1ccc(S(=O)(=O)Nc2nccs2)cc1)c1cc(-c2ccncc2)nc2ccccc12	76% (active)
C=CCC1(C#N)C(=S)NC(C)=C(C(=O)OCC)C1c1ccccc1 (centres undefined)	-0.47%
COc1cc2c(C(=O)O)c(C)n(C)c2c2ccccc12	-16.5%
Cc1ccc(NC(=O)c2csc3c2CCCC3)cc1	5.39%
CN(C)C=NC(=O)c1cccn1-c1ncc(C(F)(F)F)cc1Cl	-0.36%
CC(C)(C)n1nnnc1C(c1ccccc1F)N1CCN(C(=O)c2ccco2)CC1 (centres undefined)	-2.83%
COC(=O)CCCC1=CC2=CC(=O)C(C)(OC(=O)c3cccs3)C(=O)C2=CN1CC1CC1 (centres undefined)	-6.02%
CC1(OC(=O)CCc2ccccc2)C(=O)C=C2C=C(c3ccc(C#N)cc3)N(CCc3ccccn3)C=C2C1=O (centres undefined)	13.8%
Cc1ccc(OCC(=O)Nc2nnc(-c3ccco3)s2)cc1	2.47%
Cc1cc(C)cc(NC(=O)NCc2ccccn2)c1	-2.74%
Cc1ccc(CN(N=Nc2nonc2N)c2nonc2N)c(C)c1	0.98%
O=C(NC1CCCCC1)C1CCCN(S(=O)(=O)c2ccc(Br)s2)C1 (centres undefined)	3.6%
COc1cc(-c2cc(C(=O)OCC(=O)Nc3ccc4c(c3)OCO4)c3ccccc3n2)cc(OC)c1OC	46.1% (active)

Compound	inhibition
O=C(Cc1ccc(S(=O)(=O)N2CCOCC2)s1)NCCC(c1ccccc1)c1ccccc1	44.1%
CCN(CC(=O)NC1CCS(=O)(=O)C1)c1nc(-c2cccnc2)nc2ccccc12 (centres undefined)	-0.09%
COc1ccc(NC(=O)c2cc(-c3cc(OC)c(OC)c(OC)c3)nc3ccccc23)c(OC)c1	-2.9%
CCn1cc(/C=C(\NC(=O)c2cc(OC)c(OC)c(OC)c2)C(=O)N2CCN(C)CC2)c2ccccc21	-12.2%
Cc1ccc(C)c2[nH]c(=O)c(CN(Cc3cccnc3)C(=S)NCc3ccco3)cc12	7.88%
Cc1ccc(C(=O)c2coc3ccc(O)c(CN(C)C)c23)cc1	-5.01%
C=C1CCN([C@@H](Cc2ccccc2)C(=O)N2CCOCC2)S(=O)(=O)c2ccccc21	5.65%
O=C(O)CSc1nccn1-c1cccc(Cl)c1	-3.31%
COc1ccc(NC(=O)c2cc(-c3ccc(C)o3)nc3ccccc23)cc1	17.9%
CC(C)(C)OC(=O)NCCCC1=CC2=CC(=O)C(C)(OC(=O)c3ccco3)C(=O)C2=CO1 (centres undefined)	28.9%
COc1ccc(S(=O)(=O)N2CCN(c3ncnc4c(-c5ccccc5)nsc34)CC2)cc1	5.78%
CC1CCCN(c2ccc(C(=O)NCCc3ccccc3)cn2)C1 (centres undefined)	-2.49%
Cc1cc(/C=C2/C(=N)N3C(=NC2=O)SN=C3S(C)(=O)=O)c(C)n1-c1ccccc1	18.8%
COc1ccc(/C=N/NS(=O)(=O)c2ccc(NC(C)=O)cc2)cc1	-3.63%
C/C(=N\NC(=O)c1ccc(CSc2nc(C)cc(C)n2)cc1)C1CCCCC1	7.33%
O=C(O)Cc1sc(-c2ccccc2)nc1-c1cccs1	5.73%
CN(NC(=O)C1CC(=O)N(c2ccccc2)C1)C1=NS(=O)(=O)c2ccccc21 (centres undefined)	1.86%
CN(C(=O)CC1C(=O)NCCN1Cc1ccc(F)cc1Cl)C1CCCCC1 (centres undefined)	-6.47%
COc1cc(NC(=O)C2=CC(c3ccc(C)cc3)=NS(=O)(=O)N2C)cc(OC)c1OC	1.17%
COC(=O)c1ccc2c(=O)n(CCN3CCOCC3)c(SCC(=O)Nc3cccc(OC)c3)nc2c1	-0.68%
CCOC(=O)N1CCN(Cc2nc3ccc([N+](=O)[O-])cc3c(=O)n2-c2cccc(OC)c2)CC1	0.84%
CCCn1c(O)c(CN2CCCC(C)C2)c(C)c(C#N)c1=O (centres undefined)	-8.8%
COc1ccc(OCC(=O)Nc2nnc(-c3ccco3)s2)cc1	54.1% (active)

Compound	inhibition
O=C(CCc1ccccc1)Nc1ccc(NC(=O)C2CC2)nc1	3.25%
CC(=O)c1ccc(S(=O)(=O)N2CCN(c3nc4c(C)c(C)ccc4cc3C#N)CC2)cc1	60.9% (active)
Nc1ccc2nc3c(=O)[nH]c(=S)[nH]c3nc2c1	47.1% (active)
Cc1ccc(Cc2cnc(NC(=O)/C(C#N)=C/c3ccc(-c4cccc([N+](=O)[O-])c4)o3)s2)cc1	46.7% (active)
CCOC(=O)C1(CC2CCCCO2)CCN(Cc2nc(-c3cccs3)oc2C)CC1 (centres undefined)	-1.21%
CCOc1ccccc1NC(=O)Cc1cccs1	55.5% (active)
Cc1ccc(S(=O)(=O)N/N=C\c2cc3c(cc2[N+](=O)[O-])OCO3)cc1	2.28%
O=C(c1cc(C(=O)N2CCN(c3ccc(F)cc3)CC2)cc([N+](=O)[O-])c1)N1CCN(c2ccc(F)cc2)CC1	19%
COc1ccc(C(=O)c2c3ccc([N+](=O)[O-])cc3[n+]([O-])n2CCCN)cc1	1.89%
CCOC(=O)c1c(C)n(C)c2ccc(OC)c(NC(=O)CN3CCC4(CC3)OCCO4)c12	-1.2%
CCC(=O)Nc1c(C)n[nH]c1C	1.83%
O=c1cc(O)nc(SCc2ccccc2Cl)[nH]1	-5.09%
CN1CCN(C(=O)N2c3ccccc3CCc3ccccc32)CC1	-2.2%
CC(C)(C)CC(=O)Nc1nnc(SCC(=O)NCc2cccs2)s1	10.5%
Cc1ccc(N2NC(=O)/C(=C/C=C/c3ccco3)C2=O)cc1C	13.5%
CCN(CC(=O)Nc1ccccc1OC)C(=O)Cn1cnc2ccccc2c1=O	0.63%
COc1ccc(N2CCN(C(=O)CSc3nc4cc(OC)c(OC)cc4cc3C#N)CC2)cc1	53.1% (active)
Fc1ccc(-c2ccc(NCCN3CCOCC3)nn2)cc1	-9.05%
N#Cc1ccccc1CN1C(=O)S/C(=C/c2cccn2-c2cccc(C(=O)O)c2)C1=O	74.2% (active)
Cn1cccc1C(=O)NC(=O)COC(=O)Cc1coc2ccc3ccccc3c12	60.3% (active)
Cc1ccc(NC(=S)NC(=O)/C=C/c2ccc(Cl)cc2)cc1	-5.71%
Cc1nnc(SC(C(=O)Nc2cc(Cl)cc(Cl)c2)c2ccccc2)[nH]c1=O (centres undefined)	4.94%
Cn1c2ccccc2c(=O)c2c(=O)n(Cc3ccco3)c(COc3ccccc3)nc21	47.9% (active)

Compound	inhibition
CCOC(=O)C(=CNNc1ccsc1C(=O)OC)C(=O)OCC	-1.96%
Cc1ccc2nc(-c3ccncc3)cc(C(=O)Nc3ccncc3)c2c1	8.74%
CC(=O)c1ccc(S(=O)(=O)N2CCC3(CC2)OCCO3)cc1	-8.35%
O=C(CCCN1C(=O)/C(=C\c2ccco2)SC1=S)Nc1cccc2ccccc12	50.6% (active)
Cc1nn(C(=O)c2ccoc2C)c(N)c1-c1ccccc1	-11.9%
CC(C(=O)O)n1cnc2sc3c(c2c1=O)CCCC3 (centres undefined)	0.01%
Cc1ccc(S(=O)(=O)NCCC(=O)OCC(=O)N(C)c2ccccc2)cc1	-0.65%
CC(=O)c1c(Nc2ccccc2)sc(C(=O)c2ccccc2)c1C	-11.1%
Cc1noc(/C=C/c2ccco2)c1S(=O)(=O)N1CCC(C(=O)N2CCc3ccccc32)CC1	66.4% (active)
O=C1CN(C(=O)COc2c(Cl)cccc2Cl)c2ccccc2N1	1.42%
CC(=O)N1CCN(C(=O)c2cc(-c3ccc(C)o3)nc3ccccc23)CC1	1.32%
CCCC(=O)Nc1ccc2c(c1)nc(CCNC(=O)c1ccco1)n2C	-7.25%
CC1(OC(=O)C2CCCC2)C(=O)C=C2C=C(c3ccc(C#N)cc3)OC=C2C1=O (centres undefined)	53.6% (active)
C/C(=N\NC(=O)CC(C)C)c1c(C(F)(F)F)[nH]n(-c2nc3ccccc3s2)c1=O	-0.73%
COc1ccc(NC(=O)Cn2ncn3c(cc4ccccc43)c2=O)c(OC)c1OC	50.6% (active)
Nc1c(-c2ccc(F)cc2)cnc2ncnn12	0.37%
N#C/C(=C\c1ccc(-c2cccc([N+](=O)[O-])c2)o1)C(=O)NCCN1CCOCC1	-14.4%
Cc1ccc(C(=O)c2c(NC(=O)c3ccncc3)sc3c2CCCC3)cc1	-2.83%
Cc1nn(-c2ccccc2)c2c1C(c1ccc(F)cc1)C(C#N)=C(N)O2 (centres undefined)	-4.93%
N#Cc1cccc(NC(=O)CN2CCCCCC2)c1	-0.12%

Reference: PubChem BioAssay AID1899 (The Scripps Research Institute Molecular Screening Center, 2009)
